From paper PMC11094776 (Protein Science : A Publication of the Protein Society, 2024)
Non-standard residues stand in square brackets, D forms with d. Residues, ends and D or L forms follow the SMILES beside them. No end group written: not given here. *: point of attachment. FITC = O=C1OC2(c3ccc(O)cc3Oc3cc(O)ccc32)c2ccc(NC(=S)*)cc21; βAla = NCCC(=O)O

Legend:
MBP‐GS‐AF9 AHD = target: T1, MBP‐GS‐AF9 AHD (Homo sapiens, UniProt P42568); experiment: Fluorescence polarization direct binding, MBP-GS-AF9 AHD
T1 sequence (P42568 500-568): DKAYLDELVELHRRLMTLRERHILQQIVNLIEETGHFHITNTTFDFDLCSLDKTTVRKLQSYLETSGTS
Summary of the method: (§1)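 Fusion protein expressed at 18°C in Rosetta (DE3) cells in TB medium. Cells were lysed by sonication in 50 mM Tris 7.4, 150 mM NaCl, 10% glycerol, 20 mM imidazole, 3 mM TCEP. Protein was captured on Ni-NTA, eluted with a 50–250 mM imidazole gradient, TEV-treated overnight (1:100 w/w), then run on Superdex 200 SEC. Stored at −80°C in 25 mM Tris 7.4, 150 mM NaCl, 1 mM TCEP.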

MBP‐RITK‐AF9 AHD = target: T2, MBP‐RITK‐AF9 AHD (Homo sapiens, UniProt P42568); experiment: Fluorescence polarization direct binding, MBP-RITK-AF9 AHD
T2 sequence (P42568 500-568): T1 sequence (P42568 500-568)
Summary of the method: as §1

[1] = target: MBP‐AAA‐AF9 AHD Q336C/A502C (Homo sapiens, UniProt P42568, A502C/Q361C); experiment: Fluorescence polarization direct binding, MBP-AAA-AF9 AHD Q336C/A502C
Summary of the method: as §1

[2] = target: MBP‐AAAA‐AF9 AHD Q336C/K501C (Homo sapiens, UniProt P42568, Q361C); experiment: Fluorescence polarization direct binding, MBP-AAAA-AF9 AHD Q336C/K501C
Summary of the method: as §1

MBP‐AAA‐AF9 AHD = target: T3, MBP‐AAA‐AF9 AHD (Homo sapiens, UniProt P42568); experiment: Fluorescence polarization direct binding, MBP-AAA-AF9 AHD
T3 sequence (P42568 500-568): T1 sequence (P42568 500-568)

MBP‐AAAA‐AF9 AHD = target: T4, MBP‐AAAA‐AF9 AHD (Homo sapiens, UniProt P42568); experiment: Fluorescence polarization direct binding, MBP-AAAA-AF9 AHD
T4 sequence (P42568 500-568): T1 sequence (P42568 500-568)

AF9 AHD = settings: cited from earlier work; for interaction sites within the DOT1L sequence: ref Kuntimaddi et al., 2015
ENL AHD = settings: ref Kabra & Bushweller, 2022; cited from earlier work
[3] = target: DOT1L (879–888 aa) derived fluorescent labeled peptide; experiment: fluorescence polarisation
[4] = target: AF4 (761–770 aa) derived fluorescent labeled peptide (UniProt P51825); experiment: fluorescence polarisation

CC[C@H](C)[C@H](NC(=O)[C@H](CCCCN)NC(=O)[C@@H](NC(=O)[C@H](CCSC)NC(=O)[C@H](CC(C)C)NC(=O)CCNC(=O)CCNC(=O)[C@H](CCCCNC(=S)Nc1ccc2c(c1)C(=O)OC21c2ccc(O)cc2Oc2cc(O)ccc21)NC(C)=O)C(C)C)C(=O)N[C@H](C(=O)N[C@@H](CC(C)C)C(=O)N[C@@H](CC(=O)O)C(=O)N[C@@H](CC(C)C)C(=O)N[C@@H](CC(C)C)C(N)=O)[C@@H](C)O [AF4 (761–770 aa)] (Ac-K(FITC)[βAla][βAla]LMVKITLDLL-NH2)
Kd (MBP‐GS‐AF9 AHD): 3.7 ± 0.94 nM | Kd (MBP‐RITK‐AF9 AHD): 1.31 ± 0.05 nM | Kd [1]: 3.49 ± 0.18 nM | Kd [2]: 1.26 ± 0.11 nM

CC[C@H](C)[C@H](NC(=O)[C@H](CO)NC(=O)[C@@H](NC(=O)[C@@H]1CCCN1C(=O)[C@H](CC(C)C)NC(=O)CCNC(=O)CCNC(=O)[C@H](CCCCNC(=S)Nc1ccc2c(c1)C(=O)OC21c2ccc(O)cc2Oc2cc(O)ccc21)NC(C)=O)C(C)C)C(=O)N1CCC[C@H]1C(=O)N[C@@H](CC(C)C)C(=O)N[C@@H](C)C(=O)N[C@@H](CO)C(=O)N[C@H](C(N)=O)C(C)C [DOT1L (879–888 aa)] (Ac-K(FITC)[βAla][βAla]LPVSIPLASV-NH2)
Kd (MBP‐GS‐AF9 AHD): 17.9 ± 3.49 nM | Kd (MBP‐AAA‐AF9 AHD): 8.79 ± 0.41 nM | Kd (MBP‐AAAA‐AF9 AHD): 15.6 ± 1.93 nM | Kd (MBP‐RITK‐AF9 AHD): 7.86 ± 0.76 nM | Kd [1]: 20.9 ± 2.59 nM | Kd [2]: 10.7 ± 2.84 nM

AF4 peptide: AF4 peptide of prior reports (LMVKITLDLL; also: fluorescent label, dye and position not given here)
affinity for AF9 AHD relative to DOT1L peptide (AF9 AHD; prior reports, ref Kabra & Bushweller, 2022, Shen et al., 2013): higher affinity

BCOR peptide (1176–1228): longer BCOR peptide (1176–1228) (TNSSSNHLEDPHYSELTNLKVCIELTGLHPKKQRHLLHLRERWEQQVSAADGK; UniProt Q6W2J9 1176-1228, looked up, fragment)
binding affinity compared with short peptide (1176–1207) (AF9 AHD; AF9 AHD, ref Kabra & Bushweller, 2022): higher binding affinity | binding affinity compared with short peptide (1176–1207) (ENL AHD): higher binding affinity

LELQISIVEL [LELQISIVEL (638–647)]
interaction sites within the DOT1L sequence (AF9 AHD): interaction sites

LPISIPLSTV [LPISIPLSTV (865–874)]
binding site for the AHD (AF9 AHD; mapped 10-amino acid DOT1L peptide, ref Grigsby et al., 2021, Shen et al., 2013): binding site for the AHD

LPVSIPLASV [LPVSIPLASV (879–888)]
interaction sites within the DOT1L sequence (AF9 AHD): interaction sites

MBP‐AAAA‐AF9 AHD (from UniProt P42568 500-568) (domain or fragment)
Kd [3]: 15.6 nM

MBP‐AAAA‐AF9 AHD Q336C/K501C (from UniProt P42568 500-568) (domain or fragment)
Kd [4]: 1.26 nM | Kd [3]: 10.7 nM

MBP‐AAA‐AF9 AHD (from UniProt P42568 500-568) (domain or fragment)
Kd [3]: 8.79 nM

MBP‐AAA‐AF9 AHD Q336C/A502C (from UniProt P42568 500-568) (domain or fragment)
Kd [3]: 20.9 nM

MBP‐GS‐AF9 AHD (from UniProt P42568 500-568) (domain or fragment)
Kd [3]: 17.9 nM

MBP‐RITK‐AF9 AHD (from UniProt P42568 500-568) (domain or fragment)
Kd [4]: 1.31 nM | Kd [3]: 7.86 nM
